Reference: publication PMC7564034 (Acta Pharmaceutica Sinica. B, 2019)
Like-named read-outs stand apart in the source and are kept apart here. One block for each molecule: values may come before it.

Key:
[1] = assay type: in vivo, Balb/c nude mice harboring LoVo xenografts; conditions: for AUC0–∞ ratio Multiple/Single in tumors: 8-day vs single SMI 10 mL/kg/day i.p.
[2] = Constituent ratio of ginsenosides in SMI, plasma, tumor and endothelial cells; assay type: in vivo, Balb/c nude mice harboring LoVo xenografts; conditions: 20 min after 15-day SMI treatment
In short: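 Tissues were sampled 20 min after the last dose of a 15-day i.p. course. Tumors were digested 1 h in DMEM with collagenase I (2 mg/mL) and DNase I (0.1 mg/mL), then strained through 40 μm mesh. CD31+ cells were enriched with PE anti-mouse CD31 and anti-PE magnetic particles, with purity checked by CD45/viability flow cytometry; n = 3. Each ratio = concentration of the constituent / summed eight ginsenosides.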

HUVEC = experiment: Uptake of ginsenosides by HUVEC in vitro; assay type: cell-based, human; conditions: compared to Rb1 and Rb2 (Fig. S5)
[3] = assay type: in vivo, Balb/c nude mice harboring LoVo xenografts; conditions: for Cmax / Tmax: Balb/c nude, mouse, plasma
In short: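 Male LoVo-xenograft nude mice (6 weeks old) received 10 mL/kg i.p., either once or daily for 8 days. Blood (~0.1 mL) was drawn from the oculi chorioideae vein into heparin tubes between 5 min and 96 h after the last dose, 5 mice per time point. Plasma was spun at 8000 rpm for 5 min and extracted with methanol. AUC0–∞ and the multiple/single ratio were derived.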

VEGF = experiment: ELISA of VEGF secretion in tumors; assay type: in vivo, Balb/c mice harboring LoVo xenografts; conditions: 15 days i.p., vs vehicle
In short: (§1)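 Mice received test compound i.p. for 15 days. Tumors were harvested 20 min after the final dose and homogenized in RIPA buffer. VEGF and FGF were quantified by ELISA kit and normalized to protein content measured by BCA assay. Compared with vehicle.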

HUVECs [4] = experiment: Cell viability assay; assay type: cell-based, human; conditions: Rd 1–50 μmol/L, SMI 5 μL/mL; 24 h; normoxia or hypoxia
In short: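 HUVECs were exposed to test compound for 24 h under normoxia or hypoxia (1% O2, 5% CO2). Viability was measured by MTT and expressed as a percentage of DMSO-treated cells under normoxia; n = 6.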

HUVECs [5] = experiment: EDU staining; assay type: cell-based, human; conditions: Rd 2, 10, 50 μmol/L; 24 h; hypoxia
[6] = tested on: tumor vessels in LoVo xenografts; experiment: CD31/α-SMA double staining, pericyte coverage around tumor vessels; assay type: in vivo, Balb/c nude mice; conditions: 15 days i.p.; SMI, Rd-H 5 mg/kg; vs vehicle
In short: (§2)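 Tumors from mice given test compound i.p. for 15 days were fixed in 4% PFA and cut into 12 μm sections. Sections were stained overnight with anti-CD31 at 1:100; for pericyte coverage, anti-SMA at 1:100 was added. Cy5- or Cy2-conjugated secondary (1:200) was applied for 1 h at 37 °C. Confocal Z-stacks were reconstructed in 3D or as maximum intensity projections. Compared with vehicle.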

HUVECs [7] = experiment: Capillary-like tube formation assay; assay type: cell-based; conditions: Homo sapiens, HUVEC, read-out: Inhibition of tube formation ability of HUVECs
In short: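 Conditioned medium was taken as supernatant after 24 h exposure to test compound (2, 10, 50 μmol/L). HUVECs were seeded at 5 × 10^4 cells/well on Matrigel and treated with this medium for 5.5 h under normoxia or hypoxia (1% O2, 5% CO2). Tubes were stained with calcein for 0.5 h before imaging.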

[8] = tested on: tumor vessels in LoVo xenografts; experiment: CD31 staining of tumor slides, microvessels and vessel branches; assay type: in vivo, Balb/c nude mice; conditions: 15 days i.p.
In short: as §2

[9] = assay type: in vivo, Balb/c nude mice harboring LoVo xenografts; conditions: 20 min after 15-day SMI treatment
In short: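 Male 6-week Balb/c nude mice (18 ± 1 g) bearing LoVo xenografts were given SMI intraperitoneally for 15 days. Tumors collected 20 min after the final dose were minced and digested 1 h in DMEM with 2 mg/mL collagenase type I and 0.1 mg/mL DNase I. Cells were split into endothelial, hematopoietic and other fractions; purity was checked by flow cytometry (anti-mouse CD45, viability stain). n = 3, mean ± SEM.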

FGF = experiment: ELISA of FGF secretion in tumors; assay type: in vivo, Balb/c mice harboring LoVo xenografts; conditions: 15 days i.p.; SMI, Rd-H 5 mg/kg, Rb1, Rg1; vs vehicle
In short: as §1

HUVECs [10] = experiment: Wound healing migration assay; assay type: cell-based, human; conditions: 24 h
In short: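 Confluent HUVEC monolayers were scratched with sterile pipette tips and given fresh DMEM containing test compound. Cells were incubated under normoxia or hypoxia (1% O2, 5% CO2) and imaged at 0 and 24 h. Migration length = (scratch area 0 h − scratch area 24 h)/scratch length; n = 6.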

LoVo = experiment: Uptake of ginsenosides by LoVo in vitro; assay type: cell-based, human; conditions: compared to Rb1 and Rb2 (Fig. S5)
LoVo xenografts = experiment: Xenograft tumor growth, SMI or Rd combined with 5FU, 20-day treatment; assay type: in vivo, Balb/c mice; conditions: SMI 10 mL/kg/day or Rd 5 mg/kg/day i.p., 20 days, without 5FU
In short: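 LoVo-xenograft mice with all tumors above 50 mm3 were dosed i.p. for 20 days: 10 mL/kg/day, 5 mg/kg/day, and/or 5FU 15 mg/kg every 3 days. Body weight and tumor axes were recorded daily; tumor volume = 1/2 × a × b². Tumors were resected after treatment. Weight change was read after 17 days; mean ± SEM.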

[11] = assay type: in vivo, mice harboring xenograft tumors; conditions: after intraperitoneal injection of Rb1, Rc, or Rd; data not shown
[12] = SMI i.p., single or multiple not given
[13] = after eight days of SMI 10 mL/kg/day i.p.
[14] = single dose of SMI 10 mL/kg i.p.

- AUC0–∞ ratio Multiple/Single in tumors [1]: 10.53
- AUC0–∞ of Rd in tumors, times higher than that of Rb1 [1, 12]: 8.0 times
- AUC0–∞ of Rd in tumors, times higher than that of Rb2/Rb3 [1, 12]: 7.3 times
- AUC0–∞ of Rd in tumors, times higher than that of Rc [1, 12]: 3.6 times
- AUC0–∞ of Rd in tumors, times higher than that of Ro [1, 12]: 266.6 times
- Constituent ratio in TECs [2]: 40.3%
- Constituent ratio in plasma [2]: 16.0%
- Constituent ratio in tumor tissues [2]: 34.3%
- Uptake by HUVEC (HUVEC): superior uptake
- AUC0–∞ ratio Multiple/Single in plasma ([3]; 8-day vs single SMI 10 mL/kg/day i.p.): 5.28
- Cmax ([3]; intraperitoneal, 10 mL/kg): ~10 µM
- Cmax ([3]; ip, 10 mL/kg): 3200 ng/mL
- Tmax ([3]; ip, 10 mL/kg): 240 min
- Cmax ([3]; ip, 10 mL/kg/day): 10400 ng/mL
- Tmax ([3]; ip, 10 mL/kg/day): 120 min
- AUC0–∞ in plasma relative to those of Re, Rg1, Rg3 and Ro ([3]; after single or multiple SMI administration): more than 20 times
- Concentration of ginsenosides, endothelial cells (TECs) [9]: most abundant distribution in TECs
- Uptake by LoVo (LoVo): superior uptake
SMILES: CC(C)=CCC[C@](C)(O[C@@H]1O[C@H](CO)[C@@H](O)[C@H](O)[C@H]1O)[C@H]1CC[C@]2(C)[C@@H]1[C@H](O)C[C@@H]1[C@@]3(C)CC[C@H](O[C@@H]4O[C@H](CO)[C@@H](O)[C@H](O)[C@H]4O[C@@H]4O[C@H](CO)[C@@H](O)[C@H](O)[C@H]4O)C(C)(C)[C@@H]3CC[C@]12C [Rd, ginsenoside Rd]
- Reduction of the secretion of VEGF in tumors (VEGF; Rd-L 0.5 mg/kg): 32%
- Reduction of the secretion of VEGF in tumors (VEGF; SMI, Rd-H 5 mg/kg, Rb1, Rg1): 32%
- Effect on cell viability of HUVECs (HUVECs [4]): no effect on the cell viability
- Effect on cellular proliferation of HUVECs (EDU/HOECHST) (HUVECs [5]): no significant effect on cellular proliferation
- Increase of pericyte coverage around microvessels [6]: 2.1 fold
- inhibition at 2 µM (HUVECs [7]): 18%
- inhibition at 10 µM (HUVECs [7]): 40%
- inhibition at 50 µM (HUVECs [7]): 56%
- Effect on microvessels, branches and pericyte coverage ([8]; Rd-L 0.5 mg/kg): very modest effects
- Decrease of the number of CD31+ microvessels ([8]; SMI, Rd-H 5 mg/kg, vs vehicle): 37%
- Decrease of vessel branches ([8]; SMI, Rd-H 5 mg/kg, vs vehicle): 59%
- Suppression of the secretion of FGF in tumors (FGF): 68%
- Suppression of hypoxia-induced HUVEC migration (HUVECs [10]; 50 μmol/L): 88%
- Effect on HUVECs migration (HUVECs [10]; Rd 2, 10 and 50 μmol/L or SMI, hypoxia): suppressed HUVECs migration concentration-dependently
- Effect on tumor growth, given alone (LoVo xenografts): no significant effect on tumor growth

- Cmax ([3]; ip, 10 mL/kg): 1600 ng/mL
- Tmax ([3]; ip, 10 mL/kg): 10 min
- Cmax ([3]; ip, 10 mL/kg/day): 1300 ng/mL
- Tmax ([3]; ip, 10 mL/kg/day): 10 min
SMILES: CC(C)=CCC[C@](C)(O[C@@H]1O[C@H](CO)[C@@H](O)[C@H](O)[C@H]1O)[C@H]1CC[C@]2(C)[C@@H]1[C@H](O)C[C@@H]1[C@@]3(C)CC[C@H](O)C(C)(C)[C@@H]3[C@@H](O[C@@H]3O[C@H](CO)[C@@H](O)[C@H](O)[C@H]3O[C@@H]3O[C@@H](C)[C@H](O)[C@@H](O)[C@H]3O)C[C@]12C [Re]

- Cmax ([3]; ip, 10 mL/kg): 2000 ng/mL
- Tmax ([3]; ip, 10 mL/kg): 10 min
- Cmax ([3]; ip, 10 mL/kg/day): 2100 ng/mL
- Tmax ([3]; ip, 10 mL/kg/day): 10 min
SMILES: CC(C)=CCC[C@](C)(O[C@@H]1O[C@H](CO)[C@@H](O)[C@H](O)[C@H]1O)[C@H]1CC[C@]2(C)[C@@H]1[C@H](O)C[C@@H]1[C@@]3(C)CC[C@H](O)C(C)(C)[C@@H]3[C@@H](O[C@@H]3O[C@H](CO)[C@@H](O)[C@H](O)[C@H]3O)C[C@]12C [Rg1]
- Reduction of the secretion of VEGF in tumors (VEGF; SMI, Rd-H 5 mg/kg, Rb1, Rg1): 1%
- Suppression of the secretion of FGF in tumors (FGF): 97%

- Detection in tumors over time ([1]; 20 min, 2, 12, 24, 96 h after single or multiple SMI administration): could not be identified at any time
- Detection in plasma or tumor tissues [11]: neither Rg3 nor CK could be detected
- Cmax in plasma [3, 13]: 300 ng/mL
- Time of maximum concentration in plasma [3, 13]: 20 min
- Cmax in plasma [3, 14]: 100 ng/mL
- Time of maximum concentration in plasma [3, 14]: 60 min
SMILES: CC(C)=CCC[C@](C)(O)[C@H]1CC[C@]2(C)[C@@H]1[C@H](O)C[C@@H]1[C@@]3(C)CC[C@H](O[C@@H]4O[C@H](CO)[C@@H](O)[C@H](O)[C@H]4O[C@@H]4O[C@H](CO)[C@@H](O)[C@H](O)[C@H]4O)C(C)(C)[C@@H]3CC[C@]12C [Rg3]

- AUC0–∞ ratio Multiple/Single in tumors [1]: 0.92
- Cmax in plasma [3, 13]: 3700 ng/mL
- Time of maximum concentration in plasma [3, 13]: 20 min
- Cmax in plasma [3, 14]: 3900 ng/mL
- Time of maximum concentration in plasma [3, 14]: 60 min
SMILES: CC1(C)CC[C@]2(C(=O)O[C@@H]3O[C@H](CO)[C@@H](O)[C@H](O)[C@H]3O)CC[C@]3(C)C(=CC[C@@H]4[C@@]5(C)CC[C@H](O[C@@H]6O[C@H](C(=O)O)[C@@H](O)[C@H](O)[C@H]6O[C@@H]6O[C@H](CO)[C@@H](O)[C@H](O)[C@H]6O)C(C)(C)[C@@H]5CC[C@]43C)[C@@H]2C1 [Ro, ginsenoside Ro]
